M4 antag – human M4 muscarinic receptor antagonists, primary screen, CHO cells, Fluo-8 calcium fluorescence; CHO-hM4 cells, ACh EC80; Muscarinic acetylcholine receptor M4 (Homo sapiens), P08173; inhibition, % at 3 µM; AID 624125, 2012; 360,000 tested, 0.73% active;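 active = inhibition above its plate's cutoff, the mean inhibition of sample wells plus 3 SD, cut at about 27% in these data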;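 also: 0% = acetylcholine EC80 with DMSO and 100% = DMSO without agonist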
Target sequence (P08173 whole entry, looked up): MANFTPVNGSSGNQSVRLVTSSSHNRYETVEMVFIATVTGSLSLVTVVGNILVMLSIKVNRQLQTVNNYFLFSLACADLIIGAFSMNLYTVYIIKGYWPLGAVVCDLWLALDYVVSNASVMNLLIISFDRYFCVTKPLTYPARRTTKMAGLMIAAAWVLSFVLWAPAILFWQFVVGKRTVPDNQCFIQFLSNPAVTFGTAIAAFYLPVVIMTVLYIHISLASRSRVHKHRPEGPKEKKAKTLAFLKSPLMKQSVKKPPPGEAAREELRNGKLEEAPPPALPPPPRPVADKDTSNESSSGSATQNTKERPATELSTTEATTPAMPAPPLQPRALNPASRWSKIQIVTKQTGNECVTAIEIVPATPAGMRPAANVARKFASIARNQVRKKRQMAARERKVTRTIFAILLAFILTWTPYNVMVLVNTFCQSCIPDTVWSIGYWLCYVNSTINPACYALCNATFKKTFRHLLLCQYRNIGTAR
M4 PAM – human M4 muscarinic receptor positive allosteric modulators, primary screen, CHO-K1 cells, Fluo-8 calcium fluorescence | CHO-K1 hM4/Gqi5, ACh EC20; 0% = ACh EC20, 100% = maximal ACh | 360,000 tested, 0.4% active | Muscarinic acetylcholine receptor M4 (Homo sapiens), P08173 | activation, % at 3 µM;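 active = activation above its plate's cutoff, the mean activation of sample wells plus 3 SD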
CHRM5 antagonist – human M5 muscarinic receptor antagonists, primary screen, CHO cells, Fluo-8 calcium fluorescence; Muscarinic acetylcholine receptor M5 (Homo sapiens), P08912; CHO-hM5 cells, ACh EC80; inhibition, % at 3 µM; 360,000 tested, 0.59% active; AID 624040, 2012;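 active = inhibition above a per-plate cutoff, the mean of that plate's test compounds plus 3 SD, cut at about 27% in these data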;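 also: 0% = acetylcholine EC80 with DMSO and 100% = DMSO without agonist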
CHRM5 PAM – human M5 muscarinic receptor positive allosteric modulators, primary screen, CHO-K1 cells, Fluo-8 calcium fluorescence | CHO-K1 hM5, ACh EC20 PAM; 0% = ACh EC20, 100% = ACh EC100 | 360,000 tested, 0.3% active | activation, % at 3 µM | Muscarinic acetylcholine receptor M5 (Homo sapiens), P08912;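 active = activation above the run cutoff, the mean activation of all test compounds plus 3 SD, cut at about 18% in these data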
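Assay system – human M5 receptor in CHO-K1 cells · Read-out – % activation, ACh-normalized · Technique – Fluo-8 calcium fluorescence · Dosing – single-point, 3 µM nominal · Incubation – Fluo-8 loading 80 min at 37 °C plus 30 min room temperature · Repeats – singlicate, one well per test compound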
M5 ag – human M5 muscarinic receptor agonists, primary screen, CHO-K1 cells, Fluo-8 calcium fluorescence | AID 624037, 2012 | activation, % at 3 µM | 360,000 tested, 0.19% active | Muscarinic acetylcholine receptor M5 (Homo sapiens), P08912 | CHO-K1 hM5 cells; 0% DMSO wells, 100% maximal acetylcholine response;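 active = activation above the run's mean over test compounds plus 3 SD, cut at about 23% in these data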;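 also: signal is peak over basal fluorescence ratio across the kinetic read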
CHRM4 agonist – human M4 muscarinic receptor agonists, primary screen, CHO-K1 cells, Fluo-8 calcium fluorescence. Muscarinic acetylcholine receptor M4 (Homo sapiens), P08173. CHO-K1 hM4/Gqi5; vehicle 0%, full acetylcholine response 100%. activation, % at 3 µM. 360,000 tested, 0.14% active. AID 624127, 2012;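 active = activation above the run mean over all test wells plus 3 SD, cut at about 32% in these data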;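 also: peak over basal fluorescence ratio per well then scaled between controls; 0% = DMSO wells and 100% = acetylcholine at EC100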
Numbers without * were called inactive. The list is not random: actives were taken first. Their share in the collection is about 1.8%.

SMILES	M4 antag	M4 PAM	CHRM5 antagonist	CHRM5 PAM	M5 ag	CHRM4 agonist
CCOC(=O)C1CCN(c2cc3c(cc2NC(=O)c2ccccc2Cl)n(C)c(=O)n3C)CC1	9.3	-7.7	26.1	-11.6	-6.6	11.8
CCOc1ccc(CCN2C(=S)N([C@@H](Cc3ccc(O)cc3)CN3CCC[C@@H]3CN3C(=S)NC[C@@H]3Cc3ccccc3)C[C@@H]2Cc2ccc(O)cc2)cc1	-3.0	-5.3	6.3	-2.4	-1.9	-0.3
CCCN1CCC(=O)N(CCSc2ccc(C)cc2)CC1	4.8	4.1	-3.0	8.8	-4.0	1.2
Cc1cc(N2C(=O)C(O)=C(C(=O)c3cccs3)C2c2ccccc2)no1 (configuration not stated)	-0.3	4.3	1.1	6.8	2.6	-2.7
FC(F)(F)c1cccc(N2CCN(C(=S)NCC3CCCO3)CC2)c1 (configuration not stated)	-2.2	-8.3	27.2*	-16.0	-1.4	9.6
CN1CCN(c2ccc(CNS(=O)(=O)c3ccc(F)cc3Cl)cc2)CC1	5.1	19.6*	1.0	4.2	-5.7	1.7
O=C(NC(c1ccc(Cl)cc1)c1ccsc1)C1CCN(Cc2ccc(Oc3ccccc3)cc2)CC1 (configuration not stated)	15.6	-11.0	11.2	-5.8	1.0	5.6
CCOC(=O)N1CCC(NC2CCCCCCC2)CC1	47.3*	-26.1	5.3	-4.5	-8.0	0.6
CN(C)S(=O)(=O)c1ccc(Cl)c(C(=O)Nc2ccccc2[N+](=O)[O-])c1	-14.2	-0.1	-3.0	4.3	-1.7	3.6
CC[N+](CC)(CC)CC(=O)Nc1c(C)cccc1C	35.5*	-9.6	-3.7	-14.9	29.6*	1.4
O=C(N/N=C/C(Br)=C\c1ccccc1)c1cccs1	-4.3	-1.3	-29.2	22.8*	6.5	1.9
CCOC(=O)CN(C(=O)CSc1nnc(CNc2ccc(F)cc2)n1C)c1ccccc1	-1.4	18.4*	-8.1	11.1	-4.5	1.0
O=C(CN1CCCCC1)N1CCCc2ccccc21	12.5	-3.3	8.4	-4.4	-5.7	0.2
CCn1cc([N+](=O)[O-])c(C(=O)N2N=C(c3cccc4ccccc34)CC2c2ccccc2O)n1 (configuration not stated)	15.0	4.6	1.5	29.1*	-3.1	4.8
CCOC(=O)C(C)c1nn(C)c(=O)c2ccccc12 (configuration not stated)	3.5	-5.6	6.8	-18.5	-10.4	5.1
CC1CCc2nc3ccccc3c(C(=O)OCC(=O)NC3CCS(=O)(=O)C3)c2C1 (configuration not stated)	1.7	3.2	8.0	2.5	3.2	3.0
CCOC(=O)c1sc(NCc2ccco2)c(-c2nc3ccccc3s2)c1N	-4.6	1.1	3.8	3.5	0.7	2.1
O=C(NCC(=O)N(CC1CCCO1)C(C(=O)NC1CCCC1)c1cccnc1)c1ccco1 (configuration not stated)	4.9	16.6	-12.7	23.1*	8.2	0.8
COc1ccc(-c2c[n+](CC(=O)c3cccs3)c3n2CCC3)cc1	-4.2	-1.5	13.0	2.1	-6.0	-0.1
COc1cc(N2CCCC2)c(OC)cc1/C=C1/NC(=S)NC1=O	26.0	-13.6	16.7	-12.0	32.3*	30.4
CCN(CC)c1ccc(/C=C(\C#N)C(=O)c2ccc(Br)cc2)cc1	51.2*	-10.1	70.2*	-17.8	108.0*	58.3*
O=S(=O)(c1ccc2c(c1)OCCO2)N1CCNCC1	-2.5	4.6	-3.9	0.9	1.9	0.1
C=CCN1C(=O)C(Cc2ccc(SC(F)F)cc2)SC1=Nc1ccc(C(=O)O)cc1 (configuration not stated)	-10.1	6.7	27.2*	-10.2	-7.2	8.5
O=C(NCc1ccccc1Cl)C(=O)c1cn(CC(=O)N2CCOCC2)c2ccccc12	-13.0	2.4	19.6	23.1*	12.7	8.1
COc1ccc(C(=O)Nn2c(SCc3ccc([N+](=O)[O-])cc3)nc3ccccc3c2=O)cc1	-21.0	-4.1	5.8	18.3*	-2.5	2.5
SMILES	M4 antag	M4 PAM	CHRM5 antagonist	CHRM5 PAM	M5 ag	CHRM4 agonist
C=Cc1cccc(NC(=O)COc2ccccc2)c1	0.2	17.6	10.5	18.4*	-2.7	-0.2
COc1ccccc1N1CCN(S(=O)(=O)CCNC(=O)CCc2ccccc2)CC1	-26.5	-3.5	1.9	-10.4	5.8	20.4
CC(=O)c1ccc(N2CCN(CC(O)COC(c3ccccc3)c3ccccc3C)CC2)cc1 (configuration not stated)	81.0*	-23.2	31.7*	-16.2	-5.8	12.5
O=C(NNC(=O)c1cccs1)c1ccco1	1.7	6.8	7.2	21.5*	2.0	0.7
Cc1ccccc1Cn1c(NC2CCCC2)nc2c1c(=O)[nH]c(=O)n2C	11.7	-1.0	4.4	0.3	1.0	-0.2
O=C(NC(NNc1ccc([N+](=O)[O-])cc1)(C(F)(F)F)C(F)(F)F)c1ccccc1Cl	5.8	-10.7	9.6	-12.4	0.4	4.0
O=C1CC(N2CCN(C/C=C/c3ccccc3)CC2)C(=O)N1Cc1cccs1 (configuration not stated)	33.8*	-23.7	38.7*	-32.8	-10.5	2.5
Cc1nc2c(C)cccn2c1/C(O)=C1\C(=O)C(=O)N(CCN(C)C)C1c1ccco1 (configuration not stated)	-9.8	12.4	-13.0	21.0*	7.2	0.8
COc1cccc(NC(=O)CN(C)C(=O)c2c(-c3ccccc3)noc2C)c1	0.7	0.6	1.4	0.8	-2.2	5.7
CCCCN(C)C1=CC2=CC(=C(C#N)C#N)CCC2CC1 (configuration not stated)	81.1*	-24.7	84.0*	-24.2	670.4*	439.2*
CC(C)(C)NCCC(O)c1cc(C(F)(F)F)nc2c(C(F)(F)F)cccc12 (configuration not stated)	-2.4	-2.7	2.5	4.9	3.9	14.4
Oc1cc2c(cc1O)[C@H]1c3ccc(O)c(O)c3OC[C@@]1(O)C2	5.6	0.3	5.2	3.6	1.7	0.4
CC(C)CN1Cc2ccccc2Oc2cc(Br)ccc2S1(=O)=O	-8.4	24.6*	1.4	12.1	21.8	8.7
CSc1ccc(S(=O)(=O)N(CC(=O)NN=C2CCN(C)CC2)c2ccc(C)cc2)cc1	-8.1	17.3	-3.8	23.0*	4.8	2.1
COc1cc(/C=C/C(=O)N2CCN(C)CC2)cc(S(=O)(=O)N2CCc3ccccc32)c1OC	21.1	16.9	-3.2	10.9	-3.4	0.8
Cc1ccc(SCCN2CCC(O)CCC2=O)cc1 (configuration not stated)	4.8	22.3	17.7	-2.5	-1.7	0.7

Source: PubChem BioAssay (The Scripps Research Institute Molecular Screening Center)
